High-throughput results from PubChem.
UHRF1 binding: UHRF1 methylated DNA binding inhibitors, primary screen, counter-screen for MBD2 inhibitor project, biochemical, TR-FRET, human UHRF1, single concentration | E3 ubiquitin-protein ligase UHRF1 (Homo sapiens), Q96T88 | UHRF1 binding to methylated oligo | inhibition, % at 4.4 µM | 370,000 compounds, 0.75% hits | AID 687016, 2013; in the data active = inhibition above about 21%;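 note: UHRF1 SRA domain binding a hemimethylated CpG hairpin DNA probe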
ARFGAP1 inhibitor: inhibitors of rat ARFGAP1 GAP activity, primary screen, biochemical, fluorescence polarization, GDP tracer. Arfgap1-stimulated ARF1 GTP hydrolysis, GDP FP detection. inhibition, % at 16.5 µM. 360,000 compounds, 0.26% hits;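 active = inhibition above a per-plate limit, mean inhibition of low control wells plus 3 SD, cut at about 25% in these data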
Target sequence (Q62848 1-136 limits assumed): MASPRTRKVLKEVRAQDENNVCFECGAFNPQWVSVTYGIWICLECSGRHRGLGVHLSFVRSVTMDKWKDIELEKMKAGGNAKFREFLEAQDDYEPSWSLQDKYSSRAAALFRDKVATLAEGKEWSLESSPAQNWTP
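Repeats: one replicate per compound; assay system: rat Arfgap1 catalytic domain, aa 1-136; times: enzyme reaction 120 min at 25 °C after 20 min preincubation; detection: FP of antibody-bound GDP Alexa 633 tracer, ex 620/em 688 nm; benchmarks: high control wells lacking Arfgap1, low control full reaction with DMSO; reagent: human ARF1(Δ1-17)-GTP substrate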
LEDGF integ inh: blockers of LEDGF/p75-dependent integrase strand transfer – biochemical, TR-FRET, high throughput, primary screen. HIV-1 integrase (with human LEDGF/p75). TR-FRET IN-LEDGF/p75 DNA integration, Eu/Cy5. inhibition, % at 3.7 µM. 370,000 compounds, 0.64% hits. AID 743269, 2014;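 active = inhibition above the screen-wide mean plus 3 SD, cut at about 13% in these data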;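 note: signal is the Cy5 over europium emission ratio at 671 and 618 nm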
ASAP1 inh: inhibitors of human ASAP1 ArfGAP activity, primary screen, biochemical, fluorescence polarization. Arf-GAP with SH3 domain, ANK repeat and PH domain-containing protein 1 (Homo sapiens), …. ASAP1-stimulated ARF1 GTP hydrolysis, GDP FP detection. inhibition, % at 16.5 µM. 360,000 compounds, 0.19% hits; in the data active = inhibition above about 25%
TCR CD3 inh: inhibitors of human TCR-CD3 interaction, primary screen, biochemical, fluorescence, TAMRA-labeled TCR probe | T-cell receptor (TCR) | inhibition, % at 9.4 µM | 360,000 compounds, 0.37% hits;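 note: recombinant mutant TCR 2C K166C tagged with TAMRA read by polarization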
MBD2 DNA inh: inhibitors of MBD2 binding to methylated DNA, primary screen, biochemical, TR-FRET, DNA-binding domain, human. MBD2 binding to methylated oligonucleotide. Methyl-CpG-binding domain protein 2 (Homo sapiens), Q9UBB5. inhibition, % at 4.4 µM. 370,000 compounds, 0.31% hits; in the data active = inhibition above about 13%
Target sequence (Q9UBB5 whole entry, looked up, the tested form may be a part): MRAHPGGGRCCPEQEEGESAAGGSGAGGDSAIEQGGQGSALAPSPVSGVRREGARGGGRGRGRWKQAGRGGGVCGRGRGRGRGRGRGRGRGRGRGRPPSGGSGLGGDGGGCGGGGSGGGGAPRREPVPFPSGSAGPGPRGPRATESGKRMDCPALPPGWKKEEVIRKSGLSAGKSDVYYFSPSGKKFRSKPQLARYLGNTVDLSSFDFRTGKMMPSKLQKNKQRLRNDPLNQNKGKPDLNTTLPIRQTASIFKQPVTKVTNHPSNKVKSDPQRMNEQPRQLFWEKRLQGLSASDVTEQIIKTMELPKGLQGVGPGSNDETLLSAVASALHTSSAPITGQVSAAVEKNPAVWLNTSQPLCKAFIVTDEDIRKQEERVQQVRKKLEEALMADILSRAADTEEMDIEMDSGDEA
BSA probe FL: compounds interfering with TAMRA-BSA probe, counter-screen for TCR-CD3 interaction inhibitor project, biochemical, fluorescence, TAMRA-labeled BSA; inhibition, % at 9.4 µM; TAMRA-labeled BSA probe fluorescence counterscreen; shares compounds with TCR CD3 inh; 1,200 compounds, 10% hits; AID 652035, 2013; in the data active = inhibition above about 23%
TCR-CD3 inh conf: TCR-CD3 interaction inhibitors, retest, confirmation, biochemical, fluorescence, TAMRA-labeled TCR probe; shares compounds with TCR CD3 inh; TAMRA-labeled TCR probe fluorescence binding assay; inhibition, % at 9.4 µM; 1,200 compounds, 48% hits; AID 652036, 2013
Hits are given with their value; i = inactive; nt = no result shown. Compounds with a hit are over-represented: about 2% of the library has one in this group of screens. Cut-off read from the data, not from the text of the source, unless noted: active = inhibition above about 19%; inactive = the rest.

SMILES	UHRF1 binding	ARFGAP1 inhibitor	LEDGF integ inh	ASAP1 inh	TCR CD3 inh	MBD2 DNA inh	BSA probe FL	TCR-CD3 inh conf
Cc1ccc(O)c(-c2cc(C(=O)Nc3ccc(S(=O)(=O)Nc4nccc(C)n4)cc3)[nH]n2)c1	i	i	i	i	60	i	i	32
CCn1c(CSc2nnc(-c3ccncc3)n2C)nc2cc(C(=O)O)ccc21	i	i	i	i	89.3	i	154.9	108.8
CC(CCN1CCN(c2ccc(F)cc2)CC1)c1ccccc1 (stereo not given)	i	i	i	i	i	i	nt	nt
CC(=O)c1c(C)[nH]c(C(=O)OCC(=O)NCc2ccc(Cl)cc2)c1C	i	i	i	i	22.8	i	i	i
COCCN(C(=O)CSc1nnc(-c2cccc(F)c2)n1N)c1c(N)n(CC(C)C)c(=O)[nH]c1=O	i	i	i	i	i	i	nt	nt
COc1cccc2c1C(=O)c1c(O)c3c(c(O)c1C2=O)C[C@@](O)(C(=O)CO)C[C@@H]3OC1CC(N)C(O)C(C)O1 (stereo not given in full)	95	i	i	i	125	112	156	126
O=C(NN1C(=O)/C(=C/c2cccc(O)c2)SC1=S)c1ccccc1O	i	i	i	i	28	i	i	i
C#CCN1c2ccccc2Sc2cccnc21	i	i	i	i	47.5	i	i	i
O=C(N/N=C/c1c(Cl)nc2ccccn2c1=O)c1cccnc1	i	i	i	i	29.1	i	i	i
O=C(Nc1ccccc1Cl)C1C2CCC3C(CCC21)C3(Cl)Cl (stereo not given)	i	i	i	i	i	i	nt	nt
COc1ccc(C(=O)Nc2nnc(CC(=O)N/N=C/c3ccc(O)cc3O)s2)cc1	i	i	i	i	23	i	i	35
COc1cccc2c1C(=O)C=C(C)C2=O	i	i	i	i	i	i	nt	nt
COc1ccccc1NC(=O)Cc1nnc(SCC(=O)Nc2ccc(F)cc2F)n1C	i	i	i	i	i	i	nt	nt
CCCn1ccnc1SCC(=O)Nc1c(C)n(C)n(-c2ccccc2)c1=O	i	i	i	i	i	i	nt	nt
O=C(NNC(=O)C1COc2ccccc2O1)c1ccccc1O (stereo not given)	i	i	i	i	28.7	i	i	24.8
Cc1cc2cc(CNC(=O)Nc3cccc(Cl)c3)ccc2n1C	i	i	i	i	55.3	i	i	i
Nc1ccc2c(S(=O)(=O)O)cccc2c1S(=O)(=O)O	i	i	i	i	i	i	nt	nt
CN1C(=O)NC(c2ccccc2[N+](=O)[O-])C2=C1CCCC2=O (stereo not given)	i	i	i	i	85	i	62	44
COCCCNc1nc2cc(OC)c(OC)cc2c2nc(-c3ccccc3)nn12	i	i	i	i	i	i	nt	nt
C=CCN(c1ccccc1OC)S(=O)(=O)c1cccc(C(=O)NC2=NCCS2)c1	i	i	i	i	i	i	nt	nt
NC1=NC[C@H](Cc2ccc(O)cc2)N1CCc1cccc(F)c1	i	i	i	i	33	i	i	i
Cc1cc(N)ccc1-n1c(C)ccc1C	i	i	i	i	152	i	i	i
Oc1ccc(/C=N/n2c(COc3ccccc3)n[nH]c2=S)cc1O	i	i	i	i	32	i	i	22
COc1ccc(CCOC(=O)c2ccc(N)c([N+](=O)[O-])c2)cc1	i	i	i	i	i	i	nt	nt
Cc1ccc(C(=O)Nc2nnc(CC(=O)N/N=C/c3ccc(O)c(O)c3)s2)cc1	i	i	i	i	34	i	i	68
SMILES	UHRF1 binding	ARFGAP1 inhibitor	LEDGF integ inh	ASAP1 inh	TCR CD3 inh	MBD2 DNA inh	BSA probe FL	TCR-CD3 inh conf
O=C1OC(c2cccs2)=N/C1=C\c1ccc(-c2ccccc2Cl)o1	i	i	i	i	i	i	nt	nt
Oc1ccc(/C=N/Nc2nc(-c3cccnc3)nc3ccccc23)c(O)c1	i	i	i	i	i	i	nt	nt
O=C(C(=O)N1CCC(c2ccccc2)CC1)c1ccc(F)c(F)c1	i	i	i	i	24	i	i	i
Cc1cc(-c2cc(NC(=O)Cc3c(C)[nH]c4ccccc34)ccc2Nc2cccnc2)ccc1F	i	i	i	i	i	i	nt	nt
CCCCCCC12Cc3cc(OC)c(OC)cc3C(O1)C1=C(O2)C(C)(C)CCC1=O (stereo not given)	i	i	i	i	i	i	nt	nt
Cc1ccccc1OCc1nc(-c2ccc(NC(=O)c3cccs3)cc2)no1	i	i	i	i	28.1	i	i	i
CNC(=S)NNC(=O)c1cccn(Cc2cccc(C(F)(F)F)c2)c1=O	i	i	i	i	26	i	i	25
COc1cc(OC)c2cc(C(=O)N/N=C/c3cccc(OC)c3O)[nH]c2c1	i	i	i	i	23.5	i	i	i
CCOC(=O)C1=CCN(S(=O)(=O)c2cccc(Cl)c2)C1c1cccc(F)c1 (stereo not given)	i	i	i	i	65	i	i	i
COc1ccc2c(c1)CC/C(=C\C=C\c1ccccc1OC)C2=O	i	i	i	i	i	i	nt	nt
Cc1ccc(S(=O)(=O)N(C)c2ccc(OCC(=O)Nc3nc4ccccc4s3)cc2)cc1	i	i	i	i	20.7	i	i	i
CCN(CC(=O)Nc1c(F)cccc1F)C(=O)C1CC1C (stereo not given)	i	i	i	i	i	i	nt	nt
Cc1cc(C)nc(SCc2ccc(C(=O)N/N=C/c3cccc(O)c3O)cc2)n1	i	i	i	i	i	i	nt	nt
Cn1c(CCCOc2ccc(Cl)cc2Cl)nnc1SCC(=O)Nc1cccc(F)c1	i	i	i	i	i	i	nt	nt
Cc1cc2cc(CNC(=O)c3ccc(Br)o3)ccc2n1C	i	i	i	i	22.5	i	i	i
